Measurements taken from ChEMBL document CHEMBL1255462, “Antiviral activity of a small-molecule inhibitor of filovirus infection” (Antimicrob Agents Chemother, 2010).
Active and inactive are the calls of the source. The calls are words filed in the database; no cut-off is given here.

Legend:
[1] = Antiviral activity against Lake Victoria marburgvirus - Ravn in overnight pretreated african green monkey Vero E6 cells after 48 hrs by standard virus yield reduction assay; assay type: functional, cell-based; settings: Kenya, 1987, Vero
[2] = Cytotoxicity against MDCK cells after 72 hrs; assay type: cell-based, Canis lupus familiaris; settings: dog
Outline: (§1)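 Confluent monolayers were treated in triplicate with serially diluted compound at 0.0018 to 320 µM for 72 h. Viability was read by CellTiter Glo luminescence, and CC50 was determined.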

Ebolavirus [3] = assay: Antiviral activity against Ebola-like viruses infected in C57BL/6 mouse spleen assessed as reduction in viral burden at 10 mg/kg, ip single dose; assay type: functional; settings: route intraperitoneal
Ebolavirus [4] = assay: Antiviral activity against Ebola-like viruses infected in C57BL/6 mouse liver assessed as reduction in viral burden at 10 mg/kg, ip single dose; assay type: functional; settings: route intraperitoneal
Ebolavirus [5] = assay: Antiviral activity against Ebola-like viruses infected in C57BL/6 mouse assessed as serum alanine aminotransferase at 10 mg/kg, ip after 24 hrs measured on 4 days postinfection; assay type: functional; settings: route intraperitoneal
Outline: (§2)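 C57BL/6 mice received 10 mg/kg i.p. in saline, or vehicle, 24 h postinfection. Five mice per group were sacrificed on days 2, 4 and 6. Serum was frozen at -70°C until all samples were collected, then assayed for ALT, AST and ALP (U/liter). Values are group means compared with vehicle.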

Ebolavirus [6] = assay: Antiviral activity against Ebola-like viruses infected in C57BL/6 mouse assessed as serum aspartate aminotransferase at 10 mg/kg, ip after 24 hrs measured on 4 days postinfection; assay type: functional; settings: route intraperitoneal; outline: as §2
Ebolavirus [7] = assay: Antiviral activity against Zaire ebolavirus expressing GFP in african green monkey Vero E6 cells at >=0.8 uM after 48 hrs by standard plaque assay; assay type: functional
Ebolavirus [8] = assay: Antiviral activity against Ebola-like viruses infected in C57BL/6 mouse assessed as serum alanine aminotransferase at 10 mg/kg, ip after 24 hrs measured on 6 days postinfection; assay type: functional; settings: route intraperitoneal; outline: as §2
[9] = Cytotoxicity against human HEK293 cells after 72 hrs; assay type: cell-based; outline: as §1
Ebolavirus [10] = assay: Antiviral activity against Ebola-like viruses infected in C57BL/6 mouse assessed as serum aspartate aminotransferase at 10 mg/kg, ip after 24 hrs measured on 6 days postinfection; assay type: functional; settings: route intraperitoneal; outline: as §2
Ebolavirus [11] = assay: Antiviral activity against Ebola-like viruses infected in C57BL/6 mouse kidney assessed as reduction in viral burden at 10 mg/kg, ip single dose; assay type: functional; settings: route intraperitoneal
[12] = Cytotoxicity against human A549 cells after 72 hrs; assay type: cell-based; outline: as §1
[13] = Cytotoxicity against human PBMC after 72 hrs; assay type: cell-based; settings: PBMC (peripheral blood mononuclear cells)
Ebolavirus [14] = assay: Antiviral activity against Ebola-like viruses infected in C57BL/6 mouse assessed as serum alanine aminotransferase at 10 mg/kg, ip after 24 hrs measured on 2 days postinfection; assay type: functional; settings: route intraperitoneal; outline: as §2
[15] = Antiviral activity against Lake Victoria marburgvirus - Ci67 in overnight pretreated african green monkey Vero E6 cells at 10 uM after 48 hrs by standard virus yield reduction assay; assay type: functional; set-up: scale not given: the % may be the effect or the level left
[16] = Cytotoxicity against human Hep2 cells after 72 hrs; assay type: cell-based, HEp-2; outline: as §1
Ebolavirus [17] = assay: Antiviral activity against Ebola-like viruses infected in C57BL/6 mouse assessed as serum alkaline phosphatase at 10 mg/kg, ip after 24 hrs measured on 4 days postinfection; assay type: functional; settings: route intraperitoneal; outline: as §2
Ebolavirus [18] = assay: Antiviral activity against Sudan ebolavirus expressing GFP in african green monkey Vero E6 cells after 48 hrs by standard plaque assay; assay type: functional, cell-based; settings: Orthoebolavirus
Marburgvirus [19] = assay: Antiviral activity against Marburgvirus infected in BALB/C mouse assessed as protection against virus challenge at 5 mg/kg, ip administered 1 day postinfection; assay type: functional; settings: route intraperitoneal
Outline: (§3)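 Compound given once i.p. in 0.9% saline at day 1 postinfection, with vehicle-treated controls. Health and mortality recorded twice daily for 14 days. Animals surviving 14 days were scored as protected, and survival curves were compared by Kaplan-Meier analysis.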

Ebolavirus [20] = assay: Antiviral activity against Ebola-like viruses infected in C57BL/6 mouse assessed as serum aspartate aminotransferase at 10 mg/kg, ip after 24 hrs measured on 2 days postinfection; assay type: functional; settings: route intraperitoneal; outline: as §2
Mus musculus [21] = assay: Toxicity in Ebola-like viruses infected in C57BL/6 mouse spleen assessed as mild lymphocytolysis at 10 mg/kg, ip single dose measured after 4 days; assay type: organism-based; set-up: dose 10 mg/kg, route intraperitoneal; settings: in vivo, 96 h
[22] = Cytotoxicity against african green monkey Vero E6 cells after 72 hrs; assay type: cell-based; settings: chlorocebus sabaeus; outline: as §1
Ebolavirus [23] = assay: Antiviral activity against Ebola-like viruses infected in C57BL/6 mouse assessed as increase in mouse survival at 5 mg/kg, ip single injection; assay type: functional; settings: route intraperitoneal; outline: as §3
Marburgvirus [24] = assay: Antiviral activity against Marburgvirus infected in BALB/C mouse assessed as protection against virus challenge at 10 mg/kg, ip measured for 14 days; assay type: functional, organism-based; set-up: dose 10 mg/kg; outline: as §3
[25] = Antiviral activity against Lake Victoria marburgvirus - Ravn in overnight pretreated african green monkey Vero E6 cells at 25 uM after 48 hrs by standard virus yield reduction assay; assay type: functional; set-up: scale not given: the % may be the effect or the level left
Ebolavirus [26] = assay: Antiviral activity against Zaire ebolavirus expressing GFP in african green monkey Vero E6 cells after 48 hrs by standard plaque assay; assay type: functional, cell-based
Mus musculus [27] = assay: Toxicity in Ebola-like viruses infected in C57BL/6 mouse assessed as mild hepatitis with hepatocellular necrosis at 10 mg/kg, ip single dose measured after 4 days; assay type: organism-based; set-up: dose 10 mg/kg, route intraperitoneal; settings: in vivo, 96 h
Ebolavirus [28] = assay: Antiviral activity against Ebola-like viruses infected in C57BL/6 mouse assessed as serum alkaline phosphatase at 10 mg/kg, ip after 24 hrs measured on 2 days postinfection; assay type: functional; settings: route intraperitoneal; outline: as §2
Ebolavirus [29] = assay: Antiviral activity against Ebola-like viruses infected in C57BL/6 mouse assessed as serum alkaline phosphatase at 10 mg/kg, ip after 24 hrs measured on 6 days postinfection; assay type: functional; settings: route intraperitoneal; outline: as §2
[30] = Antiviral activity against Lake Victoria marburgvirus - Ci67 in overnight pretreated african green monkey Vero E6 cells after 48 hrs by standard virus yield reduction assay; assay type: functional

Work on `N=C(N)c1ccc2oc(/C=C/c3nc4cc(C(=N)N)ccc4[nH]3)cc2c1` yielded an EC50 [1] of 2500 nM, a CC50 at 72 h [2] of at least 50 µM and a log10cfu (Ebolavirus [3]) of 1. The log10cfu (Ebolavirus [4]) was 1, the Activity (Ebolavirus [5]) was 23 U/L and the Activity (Ebolavirus [6]) was 54 U/L. The “inhibition (INH)” value (Ebolavirus [7]) was “>=0.8%”, the Activity (Ebolavirus [8]) was 87 U/L and the CC50 at 72 h [9] was at least 50 µM. It also gave an Activity (Ebolavirus [10]) of 207 U/L, a log10cfu (Ebolavirus [11]) of 1 and a CC50 at 72 h [12] of at least 50 µM. The CC50 at 72 h [13] was at least 50 µM, the Activity (Ebolavirus [14]) was 148 U/L and the Activity [15] was over 90%. It also gave a CC50 at 72 h [16] of at least 50 µM, an Activity (Ebolavirus [17]) of 65 U/L and an EC50 (Ebolavirus [18]) of 420 nM. It also gave an EC90 (Ebolavirus [18]) of 960 nM, an Activity (Marburgvirus [19]) of 40% and an Activity (Ebolavirus [20]) of 237 U/L. The Activity (Mus musculus [21]) was “Toxic”, the CC50 at 72 h [22] was at least 50 µM and the Activity (Ebolavirus [23]) was 60%. The Activity (Marburgvirus [24]) was “Active”, the Activity [25] was over 99.9% and the Activity (Ebolavirus [26]) was “Dose-dependent effect”. The EC50 (Ebolavirus [26]; Orthoebolavirus) was 100 nM, the EC90 (Ebolavirus [26]; Orthoebolavirus) was 330 nM and the Activity (Mus musculus [27]) was “Toxic”. For the same compound, the Activity (Ebolavirus [28]) was 57 U/L, the Activity (Ebolavirus [29]) was 67 U/L and the CC50 [30] was 2500 nM.
